For one data set, the system named is NF-κB. Type of data set: cell-based, human. To be noted: MIAPaCa-2 cells, EMSA.
A short description of another data set: Water solubility. Type of data set: physicochemical. As to conditions: data not shown.
Data set [1] in a line: DPPH radical scavenging assay. Type of data set: biochemical. To be noted: read-out: IC50, DPPH radical scavenging; data not shown.
A short description of data set [2]: Pancreas pharmacokinetics in mice after single intragastric dose. Type of data set: in vivo. A digest of the protocol:
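Female ICR-SCID mice, 7–8 weeks old, 18 per compound, got a single 250 mg/kg dose in sesame oil by intragastric intubation. Two mice were killed at 0, 1, 2, 4, 6, 8, 12, 16 and 24 h. Pancreas was PBS-washed, blotted, weighed, frozen at −80°C, then homogenized in 5 volumes ice-cold 0.9% saline. Homogenate was ethyl acetate-extracted with zileuton internal standard and assayed by LC-MS/MS. Values are means of two mice.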

A further data set concerns BxPC-3 cells. Kind of data set: PGE2 immunoassay in conditioned medium of BxPC-3 cells. To be noted: 1 or 4 μM, 24 h, vs untreated control. Type of data set: cell-based, human.
The test system of the next data set is MIAPaCa-2 cells. Kind of data set: PGE2 immunoassay in conditioned medium of MIAPaCa-2 cells. To be noted: 1 or 4 μM, 24 h, vs untreated control. Type of data set: cell-based, human.
Data set [3] is described as follows: Serum pharmacokinetics in mice after single intragastric dose. Type of data set: in vivo. The method, boiled down:
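Female ICR-SCID mice, 7–8 weeks old, 18 per compound, got a single oral 250 mg/kg dose in sesame oil by intragastric tube. Two mice were killed at 0–24 h (nine time points). Cardiac blood was clotted and serum stored at −80°C, then ethyl acetate-extracted with zileuton internal standard and assayed by LC-MS/MS. Cmax was read from the curve. AUClast used linear (rising) and log (falling) trapezoids in non-compartmental analysis. Values are means of two mice.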

Data set [4] deals with COX-2 positive BxPC-3 pancreatic cancer cells. To be noted: BxPC-3 cells, MTT assay; cited from earlier work. (Tetrazolium dyes change colour on reduction, which living cells bring about.)
The conditions of data set [5]: serum, oral 1 g/kg body weight, mouse; cited from earlier work.
[6] abbreviates: pancreas, single intragastric 250 mg/kg, mice, mean from two mice.
Setting [7] is: single intragastric 250 mg/kg, mice, mean from two mice.
[8] abbreviates: female, ICR-SCID, mouse, pancreas, po, 250 mg/kg.
Where [9] appears, read: female, ICR-SCID, mouse, po, 250 mg/kg.

Values joined by “and” are separate entries in the source; they are usually repeats but may differ in a detail not shown here. Identical values can stand only once. “Also recorded” adds a separate entry of the source.

In general, IC50 refers to the concentration at which inhibition is half-maximal. As usually defined, the Cmax is the maximum level reached in the sampled fluid or tissue. The term Tmax denotes the time from dosing to the highest level. As to `COc1cc(/C=C/C(=O)C(=Cc2ccc(F)c(F)c2)C(=O)/C=C/c2ccc(O)c(OC)c2)ccc1O` [CDF], the “NF-κB DNA-binding activity” value in the data set on NF-κB was “the effect was more pronounced with a low concentration of CDF”. The “Water solubility relative to Curcumin” value in the data set “Water solubility” is 8.4 fold. The IC50 in [1] worked out at 0.05 µM. The “Cmax in pancreas relative to serum” value in data set [2] (at 8 h, oral 250 mg/kg, mice) is 44.5 fold. The “Cmax in pancreas relative to Curcumin” value in data set [2] (pancreas, oral 250 mg/kg, mice) was determined as 4.3 fold. Further, the “AUClast (concentration) in pancreas relative to Curcumin” value in [2] (pancreas, oral 250 mg/kg, mice, 250 mg/kg) was 10 fold and 10.6 fold. For the same compound, in data set [2] (setting [6]), the AUClast was determined as 36.56 µg·h/g, the Clast is 0.04 µg/g, the Cmax was determined as 9.35 µg/g and the Tlast turned out to be 12.0 h. The Tmax in [2] (setting [6]) is 8.0 h. For the same compound, in the data set on BxPC-3 cells, the “PGE2 level in conditioned medium” value is listed as “significant decrease; also recorded: significant reduction”. Besides, in the data set with MIAPaCa-2 cells, the “PGE2 level in conditioned medium” value is reported as “significant decrease; also recorded: substantial reduction”. Further, in [3] (oral 250 mg/kg, mice), the “Systemic drug level (serum AUClast) relative to Curcumin” value worked out at 2.7 fold. In data set [3] (setting [7]), this compound gave an AUClast of 1220 ng·h/mL, a Clast of 40 ng/mL, a Cmax of 210 ng/mL and a Tlast of 16.0 h. The Tmax in [3] (setting [7]) is on record as 8.0 h. For the same compound, the “IC50, anti-proliferative activity” value in [4] is given as “low IC50 value”.
In the case of `COc1cc(/C=C/C(=O)CC(=O)/C=C/c2ccc(O)c(OC)c2)ccc1O` [Curcumin, diferuloylmethane, reference compound], in the data set with NF-κB, the “NF-κB DNA-binding activity” value is listed as “caused down-regulation of NF-κB”. In addition, the IC50 in data set [1] was found to be 35 µM. Moreover, the results for the Cmax in [2] (setting [8]) and in [3] (setting [9]) were 2.15 µg/g and 220 ng/mL, respectively. The Tmax in data set [2] (setting [8]) and in [3] (setting [9]) was 1 h throughout. The compound also returned an AUClast in [2] (setting [6]) of 3.46 µg·h/g. The Tlast in data set [2] (setting [6]) is 16.0 h; in [3] (setting [7]) it was 8 h and 8.0 h. For the same compound, the “Time of Cmax” value in [5] is reported as 1 h. For the same compound, the “PGE2 level in conditioned medium” value in the data set on BxPC-3 cells was “such results were not found; also recorded: no significant change”; in the data set with MIAPaCa-2 cells, “significant decrease; also recorded: substantial reduction”.
